Each structure is given as a SMILES string. Activity calls are given as the source filed them. No cut-off for these calls is given here.

Data set [1] relates to Mus musculus. As to the kind of experiment: Inhibition of LPS-induced serum IL-1beta production in C57BL/6 mouse at 10 mg/kg, ip pretreated before LPS challenge and measured after […] post LPS challenge by ELISA. The format is functional, organism-based. (In an ELISA, binding on a coated surface is turned into a signal by an enzyme label.)
For data set [2], the system named is Mus musculus. As to the kind of experiment: Inhibition of LPS-induced serum TNFalpha production in C57BL/6 mouse at 10 mg/kg, ip pretreated before LPS challenge and measured after […] post LPS challenge by ELISA. The format is functional, organism-based.
Data set [3] in a line: Toxicity in human hCMEC/D3 cells assessed as reduction in cell viability at 20 uM. The format is cell-based. The conditions noted are these: hcmec/d3, 20 µM. An outline of the steps:
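hCMEC/D3 cells (passage 25-35, EGM-2-based media) exposed to compound at 20 μM for 2 h; viability read by Live/Dead staining. Mean ± SEM from 3 independent experiments, ≥triplicates each.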

Data set [4] deals with Mus musculus. As to the kind of experiment: Inhibition of LPS-induced serum IL-1beta production in nlrp3-/- C57BL/6 mouse at 10 mg/kg, ip pretreated before LPS challenge and measured after […] post LPS challenge by ELISA. The format is functional, organism-based.

As to `C#CCNS(=O)(=O)c1ccc(CCN(Cc2cc(Cl)ccc2OC)C(=O)C=C)cc1`, the inhibition result in data set [1] and in data set [2] was “Active” in each case.

For `CC(C)(O)c1coc(S(=O)(=O)NC(=O)Nc2c3c(cc4c2CCC4)CCC3)c1`, the inhibition result in data set [1] was “Active”.

With `C#CCNS(=O)(=O)c1ccc(CCN(Cc2cc(Cl)ccc2OCCC)C(=O)Cc2ccsc2)cc1`, in data set [1], the inhibition entry was “Active”. Further, the inhibition result in data set [2] and in data set [4] was “inactive” in each case. Besides, the Activity result in data set [3] was “Non-Toxic”.

The values are drawn from ChEMBL document CHEMBL4414625, “Discovery of Second-Generation NLRP3 Inflammasome Inhibitors: Design, Synthesis, and Biological Characterization” (J Med Chem, 2019).
